Only some compounds are listed: those with a hit (about 2.3% of all), similar ones and a draw of the others.
CR mimetic SO – caloric restriction mimetics inhibiting age-related superoxide in yeast; S. cerevisiae aged cells, superoxide DHE fluorescence; hits give low values; superoxide response (% of plate mean), % at 10 µM; 330,000 tested, 0.18% active; AID 2690;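 active = superoxide response under a set limit, about three screen SD below normal, cut at about 65% in these data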;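 note: yeast aged for seven days with compound at 30 °C before DHE staining; 100% = average MFI of all compound-treated wells on the plate with controls excluded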
TRPC6 inh – blocks the mouse TRPC6 cation channel; AID 2553; HEK293-TRPC6, membrane potential dye, ACh-evoked depolarization; hits give low values; 310,000 tested, 1.1% active; B-score at 10 µM;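 active = B-score under library mean minus 3 SD, initial fluorescence not abnormally high, positive integrated signal ratio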;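 note: B-score derived from integrated fluorescence ratio over the kinetic read; more negative B-score means stronger inhibition of depolarization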
Target sequence (Q61143 whole entry, looked up): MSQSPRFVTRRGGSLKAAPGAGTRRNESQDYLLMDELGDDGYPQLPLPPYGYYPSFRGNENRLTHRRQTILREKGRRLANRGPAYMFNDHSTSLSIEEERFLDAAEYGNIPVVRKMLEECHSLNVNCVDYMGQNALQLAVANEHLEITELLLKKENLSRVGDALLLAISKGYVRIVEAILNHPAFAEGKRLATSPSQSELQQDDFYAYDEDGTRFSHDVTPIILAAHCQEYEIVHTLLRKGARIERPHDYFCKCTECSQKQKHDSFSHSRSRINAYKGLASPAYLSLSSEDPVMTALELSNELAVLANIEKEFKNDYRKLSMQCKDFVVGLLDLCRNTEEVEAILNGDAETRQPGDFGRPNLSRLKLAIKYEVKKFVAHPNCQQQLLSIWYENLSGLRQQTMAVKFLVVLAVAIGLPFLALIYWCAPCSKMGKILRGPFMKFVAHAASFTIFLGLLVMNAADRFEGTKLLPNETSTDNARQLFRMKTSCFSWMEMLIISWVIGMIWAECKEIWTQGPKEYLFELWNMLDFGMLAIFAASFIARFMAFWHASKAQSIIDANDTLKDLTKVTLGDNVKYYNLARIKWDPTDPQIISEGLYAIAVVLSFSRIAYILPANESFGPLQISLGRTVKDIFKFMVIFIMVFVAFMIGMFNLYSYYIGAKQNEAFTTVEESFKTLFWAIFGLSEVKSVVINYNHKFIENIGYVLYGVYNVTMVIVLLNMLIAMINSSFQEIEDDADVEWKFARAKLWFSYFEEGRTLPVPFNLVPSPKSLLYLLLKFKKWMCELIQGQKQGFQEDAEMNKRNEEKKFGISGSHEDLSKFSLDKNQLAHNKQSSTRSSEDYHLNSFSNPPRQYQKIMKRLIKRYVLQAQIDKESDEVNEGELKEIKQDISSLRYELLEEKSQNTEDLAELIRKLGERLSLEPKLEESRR
TRPC4 agonist – TRPC4 (mouse) channel activation; Q9QUQ5; HEK293 TRPC4beta/mu-opioid, Fluo4 calcium fluorescence; hits give high values; B-score at 10 µM; 310,000 tested, 0.49% active;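 active = B-score above 5 SD of library B-scores, and initial fluorescence ratio not above library mean plus 5 SD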;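 note: positive B-score marks a calcium rise read as TRPC4 activation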
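Assay system – TRPC4beta and mu-opioid receptor HEK293 stable cells · Measured by – Fluo4 fluorescence, kinetic · Schedule – dye loading 45 min room temperature, 110 s kinetic read · Read-out – B-scored integrated calcium fluorescence ratio · Controls – buffer and maximal DAMGO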
TRPC6 act – activates the mouse TRPC6 cation channel. B-score at 10 µM. 310,000 tested, 0.13% active. AID 2550. HEK293-TRPC6 membrane potential dye fluorescence; hits give high values;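 active = B-score of the integrated fluorescence ratio above library mean plus 3 SD, and starting fluorescence ratio within library mean plus 5 SD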;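 note: higher score means more depolarization so channel activation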
TRPC4 PAM – allosterically enhances the mouse TRPC4 cation channel; Q9QUQ5; HEK293 TRPC4beta/mu-opioid, DAMGO EC20, Fluo-4 Ca2+ flux; hits give high values; B-score at 10 µM; 310,000 tested, 0.42% active; AID 2227;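 active = B-score of calcium response area above 5 SD of library B-scores, with initial fluorescence ratio within 5 SD of library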;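 note: B-score of integrated fluorescence ratio over time as area under calcium response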
TRPC4 block – inhibitors of mouse TRPC4 channel | 300,000 tested, 0.39% active | B-score at 10 µM | HEK293 TRPC4beta/mu-opioid, DAMGO-evoked Fluo4 calcium flux; hits give low values | Q9QUQ5;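 active = B-score over 3 SD under the library average, no early fluorescence shift, positive overall ratio signal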
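material = TRPC4beta/mu-opioid receptor HEK293 cell line | probe or stimulus = sequential submaximal and maximal DAMGO stimulation | compound dosing = one concentration per compound | measured by = Fluo4 Ca2+ flux fluorescence | evaluation = integrated fluorescence ratio relative to baseline, converted to per-well B score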
TRPC4 sel inh 2 – second check of whether TRPC6 inhibitors also affect mouse TRPC4 | shares compounds with TRPC6 inh | HEK293 TRPC4/MOR, membrane potential dye fluorescence; channel activated by saturating DAMGO dose | 920 tested, 42% active | AID 2776 | inhibition, % at 10 µM;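 active = compounds whose fluorescence signal differed from control wells by over 3 SD, either direction, in both duplicate plates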
TRPC4 spec – mouse TRPC4 off-target activity of TRPC6 inhibitors; shares compounds with TRPC6 inh; HEK293 TRPC4/mu-opioid, membrane potential fluorescence; activity change, negative = inhibition, % at 10 µM; 920 tested, 61% active; AID 2777;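 active = rise or fall in signal beyond 3 SD of buffer-only wells in both replicate plates, either sign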;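 note: integrated kinetic ratio of fluorescence range over baseline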
HEK293 MPD ctr 2-1 – parental HEK293 nonspecific activity of TRPC6 inhibitors, second screen; parental HEK293 membrane potential dye fluorescence; maximal acetylcholine challenge after compound addition; AID 2779; signal change vs control, % at 10 µM; shares compounds with TRPC6 inh; 920 tested, 31% active;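 active = membrane potential signal moving either way by over 3 SD of the maximum-effect control, in both duplicate plates, meaning non-specific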
HEK293 MPD ctr-1 – counter-screen for TRPC6 inhibitors: effect in parental HEK293 cells; shares compounds with TRPC6 inh; parental HEK293 membrane potential dye fluorescence; membrane potential signal change, % at 10 µM; 920 tested, 60% active; AID 2780;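 active = membrane potential signal shifting up or down by more than 3 SD of buffer-only wells, on both duplicate plates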
HEK293 MPD ctr-2 – counter-screen for TRPC6 modulators: effect in parental HEK293 cells. shares compounds with TRPC6 inh. membrane potential dye fluorescence. membrane potential signal change, % at 10 µM. 2,400 tested, 51% active. AID 488924;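 active = membrane potential signal moves up or down beyond 5 SD from buffer-only wells, on both duplicate plates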
HEK293 MPD ctr 2-2 – second check of TRPC6 modulator effects in parental HEK293 cells; shares compounds with TRPC6 inh; inhibition, % at 10 µM; membrane potential dye fluorescence; after compound, maximal acetylcholine stimulation; 2,400 tested, 14% active;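 active = membrane potential signal drops by more than 5 SD from the mean control signal, in both duplicate plates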;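 note: plate controls were acetylcholine ECmax control wells for no effect and buffer only wells for full effect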
TRPC4 ctr mod – mouse TRPC4 off-target activity of TRPC6 modulators; shares compounds with TRPC6 inh; HEK293 TRPC4/mu-opioid, membrane potential fluorescence; percent change from control (negative = decrease, positive = increase), % at 10 µM; 2,400 tested, 69% active;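 active = membrane potential signal moved up or down beyond 5 SD of buffer control wells, in both duplicate plates, actives on both sides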;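 note: plate controls were assay buffer wells for no effect and DAMGO maximal-effect wells for full effect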
TRPC4/MOR inh 2 – mouse TRPC4 off-target activity of TRPC6 modulators, second screen; 2,400 tested, 55% active; HEK293 TRPC4/mu-opioid, membrane potential dye fluorescence; stimulated with maximal-effect DAMGO; inhibition, % at 10 µM; AID 488928; shares compounds with TRPC6 inh;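 active = drop in membrane potential signal beyond 5 SD of the control wells in both duplicate plates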;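 note: TRPC4 counter screen for TRPC6 hits run under conditions tuned for TRPC6 not TRPC4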
TRPC6 inh conf – confirmation of mouse TRPC6 inhibitors; 3,300 tested, 43% active; HEK293-TRPC6, membrane potential dye, ACh-evoked depolarization; shares compounds with TRPC6 inh; inhibition, % at 10 µM;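 active = fluorescence ratio falls more than 5 SD below the full-stimulation control mean, in both duplicate runs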;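 note: integrated fluorescence ratio of peak minus minimum over baseline after agonist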
TRPC6 act confirm – confirmation of mouse TRPC6 activators; shares compounds with TRPC6 inh; HEK293-TRPC6 membrane potential dye fluorescence, FDSS; activation, % at 10 µM; 2,800 tested, 11% active; AID 488961;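 active = ratio signal rise beyond 5 SD above unstimulated control wells' mean, seen in both duplicate runs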;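 note: plate controls were buffer EC0 wells for no effect and acetylcholine ECmax response for full effect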
An asterisk follows results filed as active; i = inactive; / = not tested or not shown.

SMILES | CR mimetic SO | TRPC6 inh | TRPC4 agonist | TRPC6 act | TRPC4 PAM | TRPC4 block | HEK293 MPD ctr-2 | HEK293 MPD ctr 2-2 | TRPC4 ctr mod | TRPC4/MOR inh 2 | TRPC6 inh conf | others
Cc1cc(C)nc(/N=C(\N)Nc2cc([N+](=O)[O-])ccc2C)n1 | 94 | -7.1* | i | i | i | i | -166%* | i | -28%* | 48%* | 58%* | TRPC6 act confirm=i
CCOC(=O)C1CCN(c2cc3c(cc2NC(=O)c2ccccc2Br)n(C)c(=O)n3C)CC1 | 108 | i | i | i | i | i | / | / | / | / | /
Clc1ccc(OCCCCCN2CCCC2)c(Br)c1 | 100 | -5.1* | i | i | i | i | 121%* | i | 22%* | 34%* | i
CCN(CC)S(=O)(=O)c1ccc(N2CCCCC2)c(NC(=O)C2=COCCO2)c1 | 102 | -6* | i | 14* | i | i | 178%* | i | 33%* | i | 88%* | TRPC6 act confirm=154%*
O=C(Nc1scc(-c2ccc(Br)cc2)c1C(=O)O)c1ccccc1F | 92 | -5.3* | i | i | i | i | i | i | i | 40%* | 54%* | TRPC6 act confirm=i
COc1ccc(COCC(O)CN2CCC(CN3C(=O)c4cccc5cccc(c45)C3=O)CC2)cc1OC (stereo not given) | 97 | -5.8* | i | i | i | i | -147%* | i | -30%* | 88%* | 69%* | TRPC6 act confirm=i
O=c1cc(C(F)(F)F)[nH]c2c(C(F)(F)F)cccc12 | 92 | -10* | i | i | i | i | / | / | / | / | 83%* | TRPC4 sel inh 2=66%*;TRPC4 spec=58%*;HEK293 MPD ctr 2-1=i;HEK293 MPD ctr-1=32%*
CNC(=O)c1cc2cc(OC)ccc2oc1=O | 117 | i | i | i | i | i | / | / | / | / | /
S=C(NCc1ccco1)Nc1ccc(Cl)cn1 | 96 | i | i | i | i | i | / | / | / | / | /
c1ccc(-c2nc(N3CCCCC3)nc3ccccc23)cc1 | 101 | i | i | i | i | i | / | / | / | / | /
Brc1ccc(Oc2ncc(CN3CCN(c4ccccc4)CC3)s2)cc1 | 89 | -5.4* | i | i | i | i | i | i | i | i | i | TRPC6 act confirm=i
CN(CC(=O)Nc1ccc(F)c(F)c1F)C1CCCCC1 | 98 | i | i | i | i | i | / | / | / | / | /
COc1ccc(C2NCCc3c2[nH]c2ccccc32)cc1COc1ccc(F)cc1 (stereo not given) | 82 | i | i | i | i | i | / | / | / | / | /
CCCCOc1ccc(-c2nnc(-c3cc[n+](C)cc3)o2)cc1 | 90 | -8.2* | i | i | i | i | / | / | / | / | i | TRPC4 sel inh 2=i;TRPC4 spec=-11%*;HEK293 MPD ctr 2-1=-69%*;HEK293 MPD ctr-1=-200%*;TRPC6 act confirm=i
CCOC(=O)N1CCN(S(=O)(=O)c2ccc(C(=O)N(CCCN(C)C)c3nc4cc(OC)ccc4s3)cc2)CC1 | 102 | -5.6* | i | i | i | i | i | i | -25%* | 81%* | 73%* | TRPC6 act confirm=i
O=C(NC1CCS(=O)(=O)C1)c1cnccn1 (stereo not given) | 111 | i | i | i | i | i | / | / | / | / | /
COCCCNC(=O)CN1C(=O)COc2ccc(S(=O)(=O)N3CCCCCC3)cc21 | 90 | i | i | i | i | i | / | / | / | / | /
N#CC(C#N)=C1NC(N)=C(C#N)C(c2ccccc2)=C1C#N | 114 | i | i | i | i | i | / | / | / | / | /
C[n+]1ccccc1COc1ccc(C(C)(C)C)cc1 | 93 | -5.1* | i | i | i | i | i | i | i | i | i | TRPC6 act confirm=i
Cc1ccc(OCC(=O)NC(=S)Nc2ccccn2)c(Br)c1 | 94 | i | i | i | i | i | / | / | / | / | /
CCN(CC)CCCNc1nc(-n2nc(C)cc2C)nc2sc3c(c12)CC(C)(C)OC3 | 105 | -10* | i | i | i | i | / | / | / | / | 57%* | TRPC4 sel inh 2=i;TRPC4 spec=-11%*;HEK293 MPD ctr 2-1=i;HEK293 MPD ctr-1=-204%*;TRPC6 act confirm=i
Cc1nn(-c2cc(C)c3ccccc3n2)c2c1CCC2 | 97 | -5.4* | i | i | i | i | i | i | i | i | i | TRPC6 act confirm=i
Cc1cc(N2CCN(S(=O)(=O)c3ccc(Cl)cc3)CC2)c2ccccc2n1 | 102 | -5.1* | i | i | i | i | -75%* | i | -22%* | 72%* | i | TRPC6 act confirm=i
CN1CCC(=NNC(=O)C(=O)NC2CCCC2)CC1 | 136 | i | i | i | i | i | / | / | / | / | /
COc1cccc(OC)c1C(=O)NC(=S)Nc1ccc(S(=O)(=O)Nc2nccs2)cc1 | 93 | i | i | i | i | i | / | / | / | / | /
O=C(CN1CCN(c2ncccn2)CC1)N1CCCC1 | 100 | -5.3* | i | i | i | i | i | i | i | i | i | TRPC6 act confirm=i
CCc1ccccc1N(CC(=O)NC1CCCCC1)C(=O)CCC(=O)Nc1ccccn1 | 98 | i | i | i | i | i | / | / | / | / | /

Compound activity: PubChem, several laboratories
